In brackets after ≈: the same amount, converted by molar mass.
System: not listed separately
Experiment: Selectivity index, ratio of CC50 for african green monkey Vero cells to IC50 for microfilariae Brugia malayi
Type: functional
Settings: not given
Method in brief: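 Selectivity index was calculated as CC50 (concentration killing 50% of cells) divided by the motility IC50 (concentration giving 50% motility inhibition). This was done separately for female adult worms and for microfilariae of B. malayi.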

Question: For `CCOC(=O)[C@@]1(C)CC[C@]2(C)CC[C@]3(C)C(=CC(=O)[C@@H]4[C@@]5(C)CC[C@H](OC(C)=O)C(C)(C)[C@@H]5CC[C@]43C)[C@@H]2C1`, which “Ratio CC50/IC50” value is on record?
Answer: Its value is 1.16.

System: not listed separately
Experiment: Cytotoxicity against african green monkey Vero cells
Type: cell-based
Settings: chlorocebus sabaeus

Question: Which CC50 does the source give for `CCOC(=O)[C@@]1(C)CC[C@]2(C)CC[C@]3(C)C(=CC(=O)[C@@H]4[C@@]5(C)CC[C@H](OC(C)=O)C(C)(C)[C@@H]5CC[C@]43C)[C@@H]2C1` here?
Answer: The CC50 was 10.3 µg/mL (≈ 19 µM).

System: Brugia malayi
Experiment: Antifilarial activity against microfilariae Brugia malayi assessed as inhibition of motility after 24 hrs by microscopic analysis
Type: functional, organism-based
Settings: not given
Method in brief: (§1)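 In vitro, female adult worms and microfilariae of Brugia malayi were scored for motility. LC100 is the concentration giving 100% motility inhibition, which is taken as parasite death. IC50 is the concentration giving 50% motility inhibition. Adult worms were also run in a parallel MTT reduction assay, reported as mean % inhibition.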

Question: Which LC100 does the source give for `CC1(C)[C@@H](O)CC[C@]2(C)[C@H]3C(=O)C=C4[C@@H]5C[C@@](C)(C(=O)O)CC[C@]5(C)CC[C@@]4(C)[C@]3(C)CC[C@@H]12` [ENOXOLONE] here?
Answer: The LC100 was 12.5 µM.

Question: Which LC100 does the source give for `CC(=O)O[C@H]1CC[C@]2(C)[C@H]3C(=O)C=C4[C@@H]5C[C@@](C)(C(=O)O)CC[C@]5(C)CC[C@@]4(C)[C@]3(C)CC[C@H]2C1(C)C` [ACETOXOLONE] here?
Answer: The LC100 was over 100 µM.

Question: With `CCCCCCCCCCCC(=O)O[C@H]1CC[C@]2(C)[C@H]3C(=O)C=C4[C@@H]5C[C@@](C)(C(=O)O)CC[C@]5(C)CC[C@@]4(C)[C@]3(C)CC[C@H]2C1(C)C` as the compound, how does the LC100 read?
Answer: The LC100 was over 100 µM.

Question: For `CCOC(=O)[C@@]1(C)CC[C@]2(C)CC[C@]3(C)C(=CC(=O)[C@@H]4[C@@]5(C)CC[C@H](OC(C)=O)C(C)(C)[C@@H]5CC[C@]43C)[C@@H]2C1`, which LC100 is on record?
Answer: Its LC100 is 50 µM.

Same assay, conditions: Brugia malayi, 24 h

Question: For `CC1(C)[C@@H](O)CC[C@]2(C)[C@H]3C(=O)C=C4[C@@H]5C[C@@](C)(C(=O)O)CC[C@]5(C)CC[C@@]4(C)[C@]3(C)CC[C@@H]12` [ENOXOLONE], which IC50 is on record?
Answer: The IC50 was 1.2 µM.

Question: Which IC50 does the source give for `CCOC(=O)[C@@]1(C)CC[C@]2(C)CC[C@]3(C)C(=CC(=O)[C@@H]4[C@@]5(C)CC[C@H](OC(C)=O)C(C)(C)[C@@H]5CC[C@]43C)[C@@H]2C1` here?
Answer: Its IC50 is 8.84 µM.

System: Brugia malayi
Experiment: Antifilarial activity against female adult Brugia malayi assessed as inhibition of motility after 24 hrs by microscopic analysis
Type: functional, organism-based
Settings: not given
Method in brief: as §1

Question: For `CC1(C)[C@@H](O)CC[C@]2(C)[C@H]3C(=O)C=C4[C@@H]5C[C@@](C)(C(=O)O)CC[C@]5(C)CC[C@@]4(C)[C@]3(C)CC[C@@H]12` [ENOXOLONE], which LC100 is on record?
Answer: Its LC100 is over 100 µM.

Question: For `CC(=O)O[C@H]1CC[C@]2(C)[C@H]3C(=O)C=C4[C@@H]5C[C@@](C)(C(=O)O)CC[C@]5(C)CC[C@@]4(C)[C@]3(C)CC[C@H]2C1(C)C` [ACETOXOLONE], which LC100 is on record?
Answer: The LC100 was over 100 µM.

Question: With `CCCCCCCCCCCC(=O)O[C@H]1CC[C@]2(C)[C@H]3C(=O)C=C4[C@@H]5C[C@@](C)(C(=O)O)CC[C@]5(C)CC[C@@]4(C)[C@]3(C)CC[C@H]2C1(C)C` as the compound, how does the LC100 read?
Answer: The LC100 was over 100 µM.

Question: For `CCOC(=O)[C@@]1(C)CC[C@]2(C)CC[C@]3(C)C(=CC(=O)[C@@H]4[C@@]5(C)CC[C@H](OC(C)=O)C(C)(C)[C@@H]5CC[C@]43C)[C@@H]2C1`, which LC100 is on record?
Answer: Its LC100 is over 100 µM.

System: Brugia malayi
Experiment: Antifilarial activity against female adult Brugia malayi assessed as inhibition of MTT reduction at LC100 concentration after 24 hrs
Type: functional
Settings: not given

Question: Which “inhibition (INH)” value does the source give for `CC1(C)[C@@H](O)CC[C@]2(C)[C@H]3C(=O)C=C4[C@@H]5C[C@@](C)(C(=O)O)CC[C@]5(C)CC[C@@]4(C)[C@]3(C)CC[C@@H]12` [ENOXOLONE] here?
Answer: Its value is 21.71%.

Question: Which “inhibition (INH)” value does the source give for `CC(=O)O[C@H]1CC[C@]2(C)[C@H]3C(=O)C=C4[C@@H]5C[C@@](C)(C(=O)O)CC[C@]5(C)CC[C@@]4(C)[C@]3(C)CC[C@H]2C1(C)C` [ACETOXOLONE] here?
Answer: Its value is 9.45%.

Question: For `CCCCCCCCCCCC(=O)O[C@H]1CC[C@]2(C)[C@H]3C(=O)C=C4[C@@H]5C[C@@](C)(C(=O)O)CC[C@]5(C)CC[C@@]4(C)[C@]3(C)CC[C@H]2C1(C)C`, which “inhibition (INH)” value is on record?
Answer: Its value is 10.69%.

Question: With `CCOC(=O)[C@@]1(C)CC[C@]2(C)CC[C@]3(C)C(=CC(=O)[C@@H]4[C@@]5(C)CC[C@H](OC(C)=O)C(C)(C)[C@@H]5CC[C@]43C)[C@@H]2C1` as the compound, how does the “inhibition (INH)” value read?
Answer: The value was 28.78%.

Reference: ChEMBL document CHEMBL2375261, “Glycyrrhetinic acid and its analogs: a new class of antifilarial agents” (Bioorg Med Chem Lett, 2013)
